What all share (type): cell-based
The target in test [1] is Potassium voltage-gated channel subfamily KQT member 2 (Rattus norvegicus) (UniProt O88943). Description: Activity at rat KCNQ2 expressed in CHOK1 cells assessed as ratio of amplitude of outward current in presence of test compound to amplitude of outward current in absence of test compound at 10 uM at -10 mV by whole cell patch clamp assay. An outline of the steps:
(§1)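 CHO-K1 cells expressing the channel, whole-cell voltage clamp, compound at 10 μM. Read-out is the outward current ratio I/I0 with and without compound, taken at −10 mV. I/I0 > 1 counts as activation and < 1 as inhibition. More than four cells per compound.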

For test [2], the target named is T1, Potassium voltage-gated channel subfamily KQT member 4 (Homo sapiens) (UniProt P56696).
T1 sequence (whole entry): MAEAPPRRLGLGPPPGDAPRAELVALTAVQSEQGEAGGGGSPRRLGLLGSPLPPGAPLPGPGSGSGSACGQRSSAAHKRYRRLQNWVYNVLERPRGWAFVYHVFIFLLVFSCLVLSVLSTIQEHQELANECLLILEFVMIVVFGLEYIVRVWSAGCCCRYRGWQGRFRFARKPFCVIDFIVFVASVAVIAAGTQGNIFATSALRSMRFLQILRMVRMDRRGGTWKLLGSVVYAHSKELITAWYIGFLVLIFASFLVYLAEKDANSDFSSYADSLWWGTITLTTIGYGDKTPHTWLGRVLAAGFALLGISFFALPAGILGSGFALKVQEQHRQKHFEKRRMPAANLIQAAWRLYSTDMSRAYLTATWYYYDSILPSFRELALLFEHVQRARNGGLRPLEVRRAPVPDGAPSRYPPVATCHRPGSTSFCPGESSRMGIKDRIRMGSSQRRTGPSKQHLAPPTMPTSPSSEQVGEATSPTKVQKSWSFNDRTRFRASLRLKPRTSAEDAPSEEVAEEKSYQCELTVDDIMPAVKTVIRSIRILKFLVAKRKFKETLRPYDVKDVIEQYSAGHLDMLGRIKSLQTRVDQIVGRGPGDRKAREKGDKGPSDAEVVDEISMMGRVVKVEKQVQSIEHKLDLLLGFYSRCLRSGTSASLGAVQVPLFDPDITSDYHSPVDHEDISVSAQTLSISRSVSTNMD
Description: Activity at human KCNQ4 expressed in CHOK1 cells assessed as ratio of amplitude of outward current in presence of test compound to amplitude of outward current in absence of test compound at 10 uM at -10 mV by whole cell patch clamp assay. An outline of the steps: as §1

Test [3] concerns the target T2, Potassium voltage-gated channel subfamily KQT member 5 (Homo sapiens, UniProt Q9NR82). Description: Activity at human KCNQ5 expressed in CHOK1 cells assessed as ratio of amplitude of outward current in presence of test compound to amplitude of outward current in absence of test compound at 10 uM at -10 mV by whole cell patch clamp assay. In a few lines: as §1
In test [4] the target is Potassium voltage-gated channel subfamily KQT member 2 (Rattus norvegicus, UniProt O88943). Description: Agonist activity at rat KCNQ2 expressed in CHOK1 cells by whole cell patch clamp assay. An outline of the steps: (§2)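 Concentration–response by whole-cell voltage clamp in CHO-K1 cells transiently expressing the homomeric channel. EC50 and Hill coefficient come from fitting outward currents recorded across the tested concentrations.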

Test [5] deals with T2, Potassium voltage-gated channel subfamily KQT member 5. Description: Agonist activity at human KCNQ5 expressed in CHOK1 cells by whole cell patch clamp assay. An outline of the steps: as §2
Test [6] addresses T3, Potassium voltage-gated channel subfamily KQT member 4 (Homo sapiens, UniProt P56696).
T3 sequence (P56696 whole entry): T1 sequence (whole entry)
Description: Agonist activity at human KCNQ4 expressed in CHOK1 cells by whole cell patch clamp assay. In a few lines:
as §2

Test [7] deals with Potassium voltage-gated channel subfamily KQT member 2 (Rattus norvegicus) (UniProt O88943). Description: Effect on voltage-dependent activation of rat KCNQ2 expressed in CHOK1 cells assessed as negative shift in current activation curve at 10 uM by whole cell patch clamp assay.
Test [8] has as its target T1, Potassium voltage-gated channel subfamily KQT member 4 (Homo sapiens). Description: Effect on voltage-dependent activation of human KCNQ4 expressed in CHOK1 cells assessed as negative shift in current activation curve at 10 uM by whole cell patch clamp assay.
The target in test [9] is Potassium voltage-gated channel subfamily KQT member 2 (Rattus norvegicus) (UniProt O88943). Description: Inhibition of rat KCNQ2 expressed in CHOK1 cells at 10 uM at -10 mV by whole cell patch clamp assay relative to control. An outline of the steps: as §1

pEC50: −log10 of the molar value. Bounds are passed on as bounds.

The source of these data is ChEMBL document CHEMBL4382285, “Discovery of Novel Retigabine Derivatives as Potent KCNQ4 and KCNQ5 Channel Agonists with Improved Specificity” (ACS Med Chem Lett, 2019).

Sequence of Potassium voltage-gated channel subfamily KQT member 2 (Rattus norvegicus) (O88943 whole entry): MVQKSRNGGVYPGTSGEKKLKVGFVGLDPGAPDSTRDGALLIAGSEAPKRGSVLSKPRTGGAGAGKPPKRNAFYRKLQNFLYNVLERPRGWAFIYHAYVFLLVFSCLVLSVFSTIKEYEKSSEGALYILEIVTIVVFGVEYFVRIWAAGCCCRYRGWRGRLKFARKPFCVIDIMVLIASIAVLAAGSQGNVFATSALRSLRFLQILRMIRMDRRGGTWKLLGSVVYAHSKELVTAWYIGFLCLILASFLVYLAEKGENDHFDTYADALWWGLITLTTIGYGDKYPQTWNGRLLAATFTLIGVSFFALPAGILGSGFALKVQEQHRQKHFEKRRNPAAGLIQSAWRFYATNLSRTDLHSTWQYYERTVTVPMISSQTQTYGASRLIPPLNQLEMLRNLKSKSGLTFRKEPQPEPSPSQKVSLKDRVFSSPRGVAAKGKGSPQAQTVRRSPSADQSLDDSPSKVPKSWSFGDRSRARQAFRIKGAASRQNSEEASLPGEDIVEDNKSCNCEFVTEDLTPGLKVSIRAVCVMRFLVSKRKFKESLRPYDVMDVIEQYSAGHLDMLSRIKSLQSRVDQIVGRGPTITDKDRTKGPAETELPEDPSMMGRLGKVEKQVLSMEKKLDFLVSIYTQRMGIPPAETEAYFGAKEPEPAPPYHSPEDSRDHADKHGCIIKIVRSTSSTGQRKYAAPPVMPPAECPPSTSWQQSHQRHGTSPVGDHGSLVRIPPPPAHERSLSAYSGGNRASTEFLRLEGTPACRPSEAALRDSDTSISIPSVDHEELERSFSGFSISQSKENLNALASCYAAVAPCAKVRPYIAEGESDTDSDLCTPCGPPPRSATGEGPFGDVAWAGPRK
Sequence of Potassium voltage-gated channel subfamily KQT member 2 (O88943 whole entry): as above
T2 sequence (Q9NR82 whole entry): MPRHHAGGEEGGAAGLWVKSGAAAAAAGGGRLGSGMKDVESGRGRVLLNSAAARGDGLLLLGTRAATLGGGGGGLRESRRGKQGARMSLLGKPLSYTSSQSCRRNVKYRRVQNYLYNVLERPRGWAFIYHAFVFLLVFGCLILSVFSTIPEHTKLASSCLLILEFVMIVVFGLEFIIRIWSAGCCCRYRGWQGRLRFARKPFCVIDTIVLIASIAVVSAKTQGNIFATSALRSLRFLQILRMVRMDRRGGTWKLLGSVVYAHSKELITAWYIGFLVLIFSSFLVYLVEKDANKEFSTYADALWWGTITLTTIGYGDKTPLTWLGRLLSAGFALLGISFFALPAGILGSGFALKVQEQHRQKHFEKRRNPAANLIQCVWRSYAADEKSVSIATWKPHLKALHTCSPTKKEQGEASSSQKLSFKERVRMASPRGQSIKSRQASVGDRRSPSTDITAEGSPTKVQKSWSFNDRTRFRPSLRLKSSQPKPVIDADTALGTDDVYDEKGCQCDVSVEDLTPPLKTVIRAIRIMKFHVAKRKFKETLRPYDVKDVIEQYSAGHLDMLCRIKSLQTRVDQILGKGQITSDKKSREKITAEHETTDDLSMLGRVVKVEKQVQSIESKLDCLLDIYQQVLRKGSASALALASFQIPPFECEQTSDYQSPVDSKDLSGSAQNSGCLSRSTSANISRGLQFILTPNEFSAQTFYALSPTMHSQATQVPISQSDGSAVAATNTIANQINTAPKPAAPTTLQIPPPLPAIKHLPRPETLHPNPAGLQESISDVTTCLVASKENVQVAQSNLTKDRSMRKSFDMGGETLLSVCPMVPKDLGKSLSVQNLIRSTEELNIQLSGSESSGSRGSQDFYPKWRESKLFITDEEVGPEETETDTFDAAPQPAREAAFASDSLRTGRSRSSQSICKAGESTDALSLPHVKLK

As for `C#CCN(Cc1ccc(F)cc1)c1ccc(NC(=O)OCC)c(NC(=O)OCCCC)c1`, the Ratio amounted to 1.06 in [1], 4.16 in test [2] and 3.62 in test [3].

Consider `C/C=C(\C)CN(Cc1ccc(F)cc1)c1ccc(NC(=O)OCC)c(NC(=O)OCC)c1`, for which the Ratio in test [1] was determined as 0.85; in [2] it was 2.36; in [3], 1.28.

Take `C#CCN(Cc1ccc(F)cc1)c1ccc(NC(=O)OCC)c(NC(=O)OCc2ccccc2)c1`: the Ratio was determined as 0.97 in test [1], 1.27 in test [2] and 2.57 in [3].

Regarding `C#CCN(Cc1ccc(F)cc1)c1ccc(NC(=O)Oc2ccccc2)c(NC(=O)Oc2ccccc2)c1`, the Ratio in [1] turned out to be 0.91; in test [2], 1.22; in [3], 1.16.

For the compound `CCOC(=O)Nc1ccc(N(CC2=CCCCC2)Cc2ccc(F)cc2)cc1NC(=O)OCC`, the Ratio in test [1] was determined as 1.19; in test [2], 1.49; in [3] it was 1.05.

Take `C#CCN(Cc1ccc(F)cc1)c1ccc(NC(=O)OCc2ccccc2)c(NC(=O)OCc2ccccc2)c1`: the results for the Ratio in [1], in test [2] and in test [3] were 1.25, 3.02 and 3.57, respectively.

Take `C#CCN(Cc1ccc(F)cc1)c1ccc(NC(=O)OC)c(NC(=O)OC)c1`: the values for the Ratio in test [1], in test [2] and in test [3] were 1.37, 4.77 and 2.89, respectively.

Regarding `CCOC(=O)Nc1ccc(N(CC=C(C)C)Cc2ccc(F)cc2)cc1NC(=O)OCC`, the Ratio in test [1] is 0.66; in test [2] it was 3.63; in test [3], 1.37.

On to `C#CCN(Cc1ccc(F)cc1)c1ccc(NC(=O)OC2CCCC2)c(NC(=O)OC2CCCC2)c1`, for which the Ratio in test [1] amounted to 0.21; in test [2], 0.88; in [3], 1.25.

`C#CCN(Cc1ccc(F)cc1)c1ccc(NC(=O)OC(C)(C)C)c(NC(=O)OCC)c1`: the pEC50 in [4] was less than 4.52; in test [5], 5.86; in test [6] it was 5.85. Further, the Ratio stood at 1.07 in test [1], 7.71 in [2] and 4.59 in [3].

As to `C#CCN(Cc1ccc(F)cc1)c1ccc(NC(=O)OC2CCC2)c(NC(=O)OC2CCC2)c1`, the Ratio is 0.26 in test [1], 1.21 in test [2] and 1.33 in test [3].

As for `C#CCN(Cc1ccc(F)cc1)c1ccc(NC(=O)OCC)c(NC(=O)OCC=C)c1`, the Ratio was 0.96 in test [1], 3.68 in test [2] and 4.67 in test [3].

As for `C#CCN(Cc1ccc(F)cc1)c1ccc(NC(=O)OCC)c(NC(=O)OCCC)c1`, the Ratio in test [1] was 1.07; in test [2], 3.95; in [3], 5.81.

For the compound `C#CCN(Cc1ccc(F)cc1)c1ccc(NC(=O)OCCC)c(NC(=O)OCCC)c1`, the values for the Ratio in [1], in test [2] and in [3] were 0.78, 2.58 and 2.75, respectively.

Consider `C#CCN(Cc1ccc(F)cc1)c1ccc(NC(=O)OCC)c(NC(=O)OC)c1`, for which the Ratio worked out at 0.61 in [1], 2.56 in test [2] and 3.34 in [3].

For the compound `CCOC(=O)Nc1ccc(N(CC#Cc2ccccc2)Cc2ccc(F)cc2)cc1NC(=O)OCC`, the Ratio in test [1] was 1.26; in test [2] it was 1.54; in test [3], 1.13.

With `C#CCN(Cc1ccc(F)cc1)c1ccc(NC(=O)OC(C)C)c(NC(=O)OC(C)C)c1`, the figures for the Ratio in test [1], in [2] and in test [3] were 0.35, 1.33 and 3.11, respectively.

Take `C#CCN(Cc1ccc(F)cc1)c1ccc(NC(=O)OCC(C)C)c(NC(=O)OCC(C)C)c1`: the Ratio in test [1] is 0.83; in [2] it was 1.52; in test [3], 1.73.

On to `CCOC(=O)Nc1ccc(NCc2ccc(F)cc2)cc1N` [EZOGABINE], for which the pEC50 was 5.66 in test [4], 5.46 in test [5] and 5.23 in test [6]. The Activity in [7] and in [8] was 20 to 30 mV in each case. The Ratio in test [1] was determined as 1.6.

For `C=CCN(Cc1ccc(F)cc1)c1ccc(NC(=O)OCC)c(NC(=O)OCC)c1`, the Ratio in test [1] came out at 0.3; in [3], 1.49. Moreover, the inhibition in test [9] came to 70%.

`C#CCN(Cc1ccc(F)cc1)c1ccc(NC(=O)OC2CC2)c(NC(=O)OC2CC2)c1`: the Ratio in test [1] turned out to be 0.64; in test [2], 1.51; in test [3], 2.55.

Regarding `C/C=C/CN(Cc1ccc(F)cc1)c1ccc(NC(=O)OCC)c(NC(=O)OCC)c1`, the results for the Ratio in [1], in test [2] and in test [3] were 0.87, 1.85 and 1.36, respectively.

Take `C#CCN(Cc1ccc(F)cc1)c1ccc(NC(=O)OC(C)(C)C)c(NC(=O)OC(C)(C)C)c1`: the values for the pEC50 in [4], in [5] and in test [6] were less than 4.52, 5.61 and 5.69, respectively. The Ratio in [1] was 1; in [2] it was 3.05; in test [3] it was 5.32.

Consider `C#CCN(Cc1ccc(F)cc1)c1ccc(NC(=O)OCC)c(NC(=O)OC(C)C)c1`, for which the results for the Ratio in test [1], in test [2] and in test [3] were 0.94, 5.01 and 5.71, respectively.

On to `C#CCN(Cc1ccc(F)cc1)c1ccc(NC(=O)OCC)c(NC(=O)OCC(C)C)c1`, for which the Ratio in test [1] amounted to 1.04; in test [2], 5.19; in test [3], 4.84.

Consider `C#CCN(Cc1ccc(F)cc1)c1ccc(NC(=O)OCCCC)c(NC(=O)OCCCC)c1`, for which the Ratio in [1] is 0.77; in test [2], 2.75; in test [3] it was 4.13.

`C#CCN(Cc1ccc(F)cc1)c1ccc(NC(=O)OCC=C)c(NC(=O)OCC=C)c1`: the Ratio in [1] turned out to be 0.67; in test [2], 2.21; in test [3], 5.26.
